This is an account of results in ChEMBL document CHEMBL2434860, “Nitroreductase-activated nitric oxide (NO) prodrugs” (Bioorg Med Chem Lett, 2013).

Structures are written as SMILES.

Data set [1] is described as follows: Half life in aqueous buffer assessed as nitric oxide release at pH 7.4. The format is physicochemical.
For data set [2], the system named is DLD-1. The data set is described as follows: Antiproliferative activity against human DLD1 cells assessed as cell viability at 100 uM after 72 hrs by MTT assay in presence of Escherichia coli NTR and NADPH (reference value: 107.4%). The format is functional. Conditions: DLD-1, 72 h, read-out: Activity. Summed up:
(§1)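 DLD-1 human colon adenocarcinoma cells seeded at 3 × […] cells/well overnight in complete RPMI 1640. Treated with compound from DMSO stock (1% DMSO final), with or without E. coli nitroreductase (6 mg/2 mL DPBS stock) and NADPH (0.5 mM stock in DPBS). Incubated 72 h at 37 °C. MTT added for 4 h, formazan dissolved in DMSO, absorbance read at 570 nm for viability.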
(Tetrazolium assays rely on reduction of a dye to a coloured formazan, in cell work by metabolically active cells.)

Data set [3] relates to DLD-1. The data set is described as follows: Antiproliferative activity against human DLD1 cells assessed as cell viability at 50 uM after 72 hrs by MTT assay in presence of Escherichia coli NTR and NADPH (reference value: 107.4%). It counts as functional. Conditions: DLD-1, 72 h, read-out: Activity. Summed up:
as §1

Data set [4] has as its system DLD-1. Put plainly: Antiproliferative activity against human DLD1 cells assessed as cell viability at 100 uM after 72 hrs by MTT assay in absence of Escherichia coli NTR and NADPH (reference value: 107.4%). It counts as functional. Conditions: DLD-1, 72 h, read-out: Activity. Summed up: as §1
Data set [5] has as its system DLD-1. Put plainly: Antiproliferative activity against human DLD1 cells assessed as cell viability at 50 uM after 72 hrs by MTT assay in absence of Escherichia coli NTR and NADPH (reference value: 107.4%). It counts as functional. The note with it: DLD-1, 72 h, read-out: Activity. A digest of the protocol: as §1
Data set [6] deals with DLD-1. Put plainly: Antiproliferative activity against human DLD1 cells assessed as cell viability at 25 uM after 72 hrs by MTT assay in absence of Escherichia coli NTR and NADPH (reference value: 107.4%). The format is functional. The note with it: DLD-1, 72 h, read-out: Activity. A digest of the protocol:
as §1

Data set [7] deals with DLD-1. Put plainly: Cytotoxicity against human DLD1 cells assessed as cell viability at 25 uM after 72 hrs by MTT assay in presence of Escherichia coli NTR and NADPH (reference value: 107.4%). The format is functional. The note with it: DLD-1, 72 h, read-out: Activity. Summed up:
as §1

Data set [8] is described as follows: Stability of the compound in phosphate buffer at pH 7.0 assessed as nitric oxide release at 50 uM after 1 hr by chemiluminescence assay in absence of Escherichia coli NTR and presence of NADPH. The note with it: pH 7, 1 h. It counts as physicochemical. Summed up: (§2)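 Compound at 50 µM was incubated at 37 °C in pH 7.0 phosphate buffer with NADPH, with or without E. coli nitroreductase. After 1 h, an aliquot was injected into a chemiluminescence NO analyser (argon carrier) whose reservoir held NaI/acetic acid, so nitrite was also counted as NO. The signal was calibrated against NaNO2 standards. Values are averages of two independent runs.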

Data set [9] is described as follows: Prodrug conversion in phosphate buffer at pH 7.0 assessed as Escherichia coli NTR-mediated decomposition measuring nitric oxide release at 50 uM after 1 hr by chemiluminescence assay in presence of NADPH. The format is physicochemical. Conditions: pH 7, 1 h. Summed up: as §2
Data set [10] is described as follows: Prodrug conversion in phosphate buffer at pH 7.0 assessed as Escherichia coli NTR-mediated decomposition measuring compound remaining at 50 uM after 1 hr by HPLC analysis in presence of NADPH. The format is physicochemical. Conditions: pH 7, 1 h. A digest of the protocol: (§3)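 Compound at 50 µM (from a 10 mM DMSO stock) was stirred at 37 °C in pH 7.0 phosphate buffer with NADPH, with or without E. coli nitroreductase; the blank had no enzyme. After 1 h, an aliquot was analysed by reverse-phase C-18 HPLC (70% MeCN:H2O, 1 mL/min) for compound remaining. Values are averages of two independent runs.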

Data set [11] can be described thus: Stability of the compound in phosphate buffer at pH 7.0 assessed as compound remaining at 50 uM after 1 hr by HPLC analysis in absence of Escherichia coli NTR and presence of NADPH. The format is physicochemical. The note with it: pH 7, 1 h. A digest of the protocol:
as §3

Data set [12] deals with HeLa. The data set is described as follows: Cytotoxicity against human HeLa cells assessed as cell viability at 25 uM after 72 hrs by MTT assay in presence of Escherichia coli NTR and NADPH (reference value: 67.2%). The format is functional. Conditions: read-out: Activity.
Data set [13] deals with HeLa. Put plainly: Cytotoxicity against human HeLa cells assessed as cell viability at 10 uM after 72 hrs by MTT assay in presence of Escherichia coli NTR and NADPH (reference value: 67.2%). It counts as functional. The note with it: read-out: Activity.
For data set [14], the system named is HeLa. The data set is described as follows: Cytotoxicity against human HeLa cells assessed as cell viability at 1 uM after 72 hrs by MTT assay in presence of Escherichia coli NTR and NADPH (reference value: 67.2%). It counts as functional. Conditions: read-out: Activity.
For data set [15], the system named is HeLa. The data set is described as follows: Cytotoxicity against human HeLa cells assessed as cell viability at 25 uM after 72 hrs by MTT assay in absence of Escherichia coli NTR and NADPH (reference value: 88.2%). Conditions: read-out: Activity. It counts as functional.
For data set [16], the system named is HeLa. Put plainly: Cytotoxicity against human HeLa cells assessed as cell viability at 1 uM after 72 hrs by MTT assay in absence of Escherichia coli NTR and NADPH (reference value: 88.2%). It counts as functional. Conditions: read-out: Activity.
Data set [17] deals with HeLa. Put plainly: Cytotoxicity against human HeLa cells assessed as cell viability at 10 uM after 72 hrs by MTT assay in absence of Escherichia coli NTR and NADPH (reference value: 88.2%). It counts as functional. The note with it: read-out: Activity.
The subject of data set [18] is DLD-1. The data set is described as follows: Antiproliferative activity against human DLD1 cells assessed as cell viability at 10 uM after 72 hrs by MTT assay in presence of Escherichia coli NTR and NADPH (reference value: 86.3%). The format is functional. The note with it: DLD-1, 72 h, read-out: Activity. Summed up: as §1
Data set [19] relates to DLD-1. The data set is described as follows: Antiproliferative activity against human DLD1 cells assessed as cell viability at 1 uM after 72 hrs by MTT assay in presence of Escherichia coli NTR and NADPH (reference value: 86.3%). The format is functional. The note with it: DLD-1, 72 h, read-out: Activity. Summed up:
as §1

The test system of data set [20] is DLD-1. The data set is described as follows: Antiproliferative activity against human DLD1 cells assessed as cell viability at 25 uM after 72 hrs by MTT assay in absence of Escherichia coli NTR and presence of NADPH (reference value: 74.8%). It counts as functional. The note with it: DLD-1, 72 h, read-out: Activity. A digest of the protocol:
as §1

For data set [21], the system named is DLD-1. The data set is described as follows: Antiproliferative activity against human DLD1 cells assessed as cell viability at 10 uM after 72 hrs by MTT assay in absence of Escherichia coli NTR and presence of NADPH (reference value: 74.8%). The format is functional. Conditions: DLD-1, 72 h, read-out: Activity. A digest of the protocol: as §1
Data set [22] relates to DLD-1. The data set is described as follows: Antiproliferative activity against human DLD1 cells assessed as cell viability at 1 uM after 72 hrs by MTT assay in absence of Escherichia coli NTR and presence of NADPH (reference value: 74.8%). The note with it: DLD-1, 72 h, read-out: Activity. The format is functional. A digest of the protocol:
as §1

The nature of data set [23]: Prodrug conversion in phosphate buffer at pH 6.5 assessed as Escherichia coli NTR-mediated decomposition measuring nitric oxide release at 50 uM after 5 mins. Conditions: pH 6.5, 5 min. The format is physicochemical. A digest of the protocol:
(§4)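 Compound at 50 µM was reacted with E. coli nitroreductase and NADPH in phosphate buffer at pH 6.5 or at pH 7.4 (PBS), stirred at 37 °C. Aliquots were injected at set time points into a chemiluminescence NO analyser with an NaI/acetic acid reservoir, which also converts nitrite to NO. The signal was calibrated with NaNO2 standards.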

Data set [24] in a line: Prodrug conversion in phosphate buffer at pH 7.4 assessed as Escherichia coli NTR-mediated decomposition measuring nitric oxide release at 50 uM after 5 mins. The format is physicochemical. The note with it: pH 7.4, 5 min. A digest of the protocol:
as §4

The test system of data set [25] is HeLa. The data set is described as follows: Cytotoxicity against human HeLa cells assessed as cell viability after 72 hrs by MTT assay in presence of Escherichia coli NTR and NADPH. It counts as functional, cell-based.
In data set [26] the test system is DLD-1. The data set is described as follows: Antiproliferative activity against human DLD1 cells assessed as cell viability at 25 uM after 72 hrs by MTT assay in presence of Escherichia coli NTR and NADPH (reference value: 86.3%). The format is functional. The note with it: DLD-1, 72 h, read-out: Activity. Summed up:
as §1

Data set [27] concerns DLD-1. Put plainly: Antiproliferative activity against human DLD1 cells assessed as cell viability at 75 uM after 72 hrs by MTT assay in presence of Escherichia coli NTR and NADPH relative to control. It counts as functional. The note with it: DLD-1, 72 h, read-out: Activity. A digest of the protocol: as §1
For data set [28], the system named is DLD-1. Put plainly: Antiproliferative activity against human DLD1 cells assessed as cell viability at 75 uM after 72 hrs by MTT assay in absence of Escherichia coli NTR and presence of NADPH. It counts as functional. The note with it: DLD-1, 72 h, read-out: Activity. A digest of the protocol:
as §1

Consider `[Na+].[O-]/N=[N+](\[O-])N1CCCC1`, for which, in data set [1], the t1/2 is on record as 2 s.
As for `O=C(OCc1ccc([N+](=O)[O-])cc1)c1ccccc1`, the viability at 100 µM with DLD-1 [2] was 50.5%; with DLD-1 [4] it was 84.5%. Further, the viability at 50 µM was 85.5% with DLD-1 [3] and 89.2% with DLD-1 [5]. Besides, the viability at 25 µM stood at 98.3% in the data set on DLD-1 [6] and 93.4% in the data set on DLD-1 [7]. Besides, the Stability result in data set [8] is given as “Stable”; in data set [10] it was 68%; in [11] it was “Stable”. The Drug metabolism in [9] was found to be 1.1 µM.
For the compound `CC1CCCCN1/[N+]([O-])=N/OCc1ccc([N+](=O)[O-])cc1` (configuration not stated), the viability at 25 µM in the data set on HeLa [12] worked out at 6.9%; with HeLa [15], 24.6%; in the data set on DLD-1 [20], 63.7%; with DLD-1 [26], 12.5%. For the same compound, the viability at 10 µM in the data set with HeLa [13] was determined as 31.1%; in the data set with HeLa [17], 65.3%; in the data set on DLD-1 [18], 30.8%; in the data set on DLD-1 [21] it was 69.1%. For the same compound, the viability at 1 µM with HeLa [14] worked out at 56.6%; in the data set on HeLa [16] it was 76.9%; in the data set with DLD-1 [19], 38.6%; in the data set with DLD-1 [22] it was 82.1%. The Drug metabolism came out at 6 µM in data set [23], 17 µM in data set [24] and 19.7 µM in data set [9]. The Activity entry in the data set with HeLa [25] was “Dose-dependent effect”. Moreover, the viability at 75 µM came out at 10.2% in the data set on DLD-1 [27] and 53% in the data set on DLD-1 [28]. The figures for the Stability entry in [8], in data set [10] and in data set [11] were “Stable”, 31% and “Stable”, respectively.
Turning to `CCN(CC)/[N+]([O-])=N/OCc1ccc([N+](=O)[O-])cc1`, the viability at 75 µM in the data set with DLD-1 [27] stood at 27.5%; in the data set on DLD-1 [28], 79.2%. The Stability entry in [8] is given as “Stable”; in data set [10], 60%; in data set [11], “Stable”. In addition, the Drug metabolism in data set [9] came to 6.8 µM.
Take `CN(C)/[N+]([O-])=N/OCc1ccc([N+](=O)[O-])cc1`: the viability at 75 µM in the data set with DLD-1 [27] was determined as 32.2%; with DLD-1 [28], 74.7%. For the same compound, the values for the Stability result in data set [8], in data set [10] and in data set [11] were “Stable”, 60% and “Stable”, respectively. Moreover, in data set [9], the Drug metabolism was found to be 13.6 µM.
Take `O=[N+]([O-])c1ccc(CO/N=[N+](\[O-])N2CCCC2)cc1`: the values for the viability at 75 µM in the data set with DLD-1 [27] and with DLD-1 [28] were 48.5% and 68.6%, respectively. Besides, the Stability entry in data set [8] is given as “Stable”; in data set [10], 28%; in [11] it was “Stable”. For the same compound, in [9], the Drug metabolism came to 18.3 µM.
As to `CN(C)/[N+]([O-])=N/[O-].[Na+]`, in [1], the t1/2 is 24 s.
In the case of `CCN(CC)/[N+]([O-])=N/[O-].[Na+]`, the t1/2 in [1] was determined as 120 s.
